Laboratory results reported in ChEMBL document CHEMBL1131580, “Antihyperglycemic activities of cryptolepine analogues: an ethnobotanical lead structure isolated from Cryptolepis sanguinolenta” (1998).

Experiments:
3T3-L1 [1] = experiment: In vitro glucose transport activity in 3T3-LI adipocytes at 10 uM concentration.; assay type: functional, Mus musculus
Procedure, shortened: (§1)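 Differentiated 3T3-L1 adipocytes, no added insulin, treated in triplicate for 18 h with compound at 3, 10 or 30 µM. Glucose transport expressed as % (relative to untreated); values are means of triplicate runs, significance by one-tailed independent Student's t-test.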

3T3-L1 [2] = experiment: In vitro glucose transport activity in 3T3-LI adipocytes at 30 uM concentration.; assay type: functional, Mus musculus; procedure, shortened: as §1
3T3-L1 [3] = experiment: In vitro glucose transport activity in 3T3-LI adipocytes at 3 uM concentration.; assay type: functional, Mus musculus; procedure, shortened: as §1
Mus musculus [4] = experiment: Mean body weight measured in genetically altered obese diabetic mice(db/db) at 100 mg/kg at 0 hr postdose; assay type: functional
Procedure, shortened: (§2)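 Obese diabetic C57BL/KS-db/db mice, single dose at t = 0, n = 8 per group (n = 5 for parent compound). Body weight recorded per mouse at 0 and 24 h; food intake reported as g/mouse/day. Vehicle used as negative control, metformin as positive control.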

Mus musculus [5] = experiment: Change in plasma glucose levels measured in genetically altered obese diabetic mice(db/db) at 100 mg/kg at 24 hr postdose; assay type: functional
Mus musculus [6] = experiment: Food intake measured in genetically altered obese diabetic mice(db/db) at 100 mg/kg dose; assay type: functional; procedure, shortened: as §2
Mus musculus [7] = experiment: Change in plasma glucose levels measured in genetically altered obese diabetic mice(db/db) at 100 mg/kg at 3 hr postdose; assay type: functional
Mus musculus [8] = experiment: Mean body weight measured in genetically altered obese diabetic mice(db/db) at 100 mg/kg at 24 hr postdose; assay type: functional; procedure, shortened: as §2
Mus musculus [9] = experiment: Mean body weight measured in genetically altered obese diabetic mice(db/db) at 30 mg/kg at 0 h postdose; assay type: functional; procedure, shortened: as §2
Mus musculus [10] = experiment: Change in plasma glucose levels measured in genetically altered obese diabetic mice(db/db) at 30 mg/kg at 3 hr postdose; assay type: functional
Mus musculus [11] = experiment: Change in plasma glucose levels measured in genetically altered obese diabetic mice(db/db) at 30 mg/kg at 24 hr postdose; assay type: functional
Mus musculus [12] = experiment: Food intake measured in genetically altered obese diabetic mice(db/db) at 100 mg/kg dose; 6 animals died; assay type: functional
Mus musculus [13] = experiment: Mean body weight measured in genetically altered obese diabetic mice(db/db) at 30 mg/kg at 24 h postdose; assay type: functional; procedure, shortened: as §2
Mus musculus [14] = experiment: Food intake measured in genetically altered obese diabetic mice(db/db) at 30 mg/kg dose; assay type: functional; procedure, shortened: as §2
Mus musculus [15] = experiment: Food intake measured in genetically altered obese diabetic mice(db/db) at 100 mg/kg dose; 2 animals died; assay type: functional
Mus musculus [16] = experiment: Mean body weight measured in genetically altered obese diabetic mice(db/db) at 30 mg/kg at 0 hr postdose; assay type: functional; procedure, shortened: as §2
Mus musculus [17] = experiment: Mean body weight measured in genetically altered obese diabetic mice(db/db) at 30 mg/kg at 24 hr postdose; assay type: functional; procedure, shortened: as §2

SMILES | Glucose transport (3T3-L1 [1]) | Glucose transport (3T3-L1 [2]) | Glucose transport (3T3-L1 [3]) | Mean body weight (Mus musculus [4]) | Change (Mus musculus [5]) | Food intake (Mus musculus [6]) | Change (Mus musculus [7]) | Mean body weight (Mus musculus [8]) | other results
C[n+]1c2ccc(F)cc2c(Sc2ccc(Cl)cc2)c2[nH]c3ccccc3c21.[Cl-] | 154% | 13% | 128% | – | – | – | – | – | –
C[n+]1c2ccc(Cl)cc2c(Cl)c2[nH]c3ccccc3c21.[Cl-] | 138% | 215% | 108% | – | – | – | – | – | –
C[n+]1c2ccccc2c(Sc2ccc(Cl)cc2)c2oc3ccccc3c21.O=S(=O)([O-])C(F)(F)F | 142% | 141% | 118% | – | – | – | – | – | –
Fc1ccc(C[n+]2c3ccccc3cc3[nH]c4ccccc4c32)cc1.[Cl-] | 248% | 323% | 168% | 40.2 g mouse-1 | -9.7% | 3.1 g mouse-1 day-1 | -36.3% | 39 g mouse-1 | –
C[n+]1c2ccccc2c(Cl)c2sc3ccccc3c21.O=S(=O)([O-])C(F)(F)F | 100% | 110% | 96% | – | – | – | – | – | –
C[n+]1c2ccccc2cc2[nH]c3cc(Cl)c(Br)cc3c21.[Cl-] | 127% | 0.1% | 104% | 45.5 g mouse-1 | -18.9% | 2.8 g mouse-1 day-1 | -33% | 44.6 g mouse-1 | –
C[n+]1c2ccccc2c(I)c2[nH]c3ccc(F)cc3c21.[Cl-] | 117% | 0.92% | 115% | 42.2 g mouse-1 | -13.2% | 2.7 g mouse-1 day-1 | -33.1% | 41.8 g mouse-1 | –
COC(=O)c1c2ccccc2[n+](C)c2c3ccccc3n(C)c12.[I-] | 207% | 260% | 155% | – | – | – | – | – | –
C[n+]1c2ccccc2c(Cl)c2[nH]c3cccc(F)c3c21.[Cl-] | 457% | 6.4% | 143% | – | – | – | – | – | –
[Cl-].c1ccc(C[n+]2c3ccccc3cc3[nH]c4ccccc4c32)cc1 | 781% | 161% | 611% | 39.3 g mouse-1 | -20% | 5.1 g mouse-1 day-1 | -15% | 38.9 g mouse-1 | –
C[n+]1c2c(c(Sc3ccc(Cl)cc3)c3ccccc31)Cc1ccccc1-2.O=S(=O)([O-])C(F)(F)F | 110% | 122% | 108% | – | – | – | – | – | –
CCCC[n+]1c2ccccc2cc2[nH]c3ccccc3c21.[Cl-] | 868% | 490% | 561% | 45.8 g mouse-1 | -2.2% | – | -33.8% | 45.8 g mouse-1 | Mean body weight (Mus musculus [9]): 38.7 g mouse-1; Change (Mus musculus [10]): 4%; Change (Mus musculus [11]): -22%; Food intake (Mus musculus [12]): 2.6 g mouse-1 day-1; Mean body weight (Mus musculus [13]): 38.6 g mouse-1; Food intake (Mus musculus [14]): 6 g mouse-1 day-1
C[n+]1c2c(c(Cl)c3ccccc31)Cc1ccccc1-2.O=S(=O)([O-])C(F)(F)F | 119% | 297% | 125% | – | – | – | – | – | –
C[n+]1c2ccccc2c(I)c2[nH]c3c(F)cccc3c21.[Cl-] | 255% | 0.1% | 129% | 43.4 g mouse-1 | -32.9% | 0.7 g mouse-1 day-1 | 19.9% | 41.4 g mouse-1 | –
C[n+]1c2ccccc2c(Cl)c2[nH]c3ccccc3c21.[Cl-] | 101% | 0.33% | 107% | – | – | – | – | – | –
C[n+]1c2ccccc2c(Cl)c2oc3ccccc3c21.O=S(=O)([O-])C(F)(F)F | 114% | 107% | 119% | 40.6 g mouse-1 | -20.8% | 4.9 g mouse-1 day-1 | -17.9% | 41.1 g mouse-1 | –
C[n+]1c2ccc(F)cc2c(Oc2ccccc2)c2[nH]c3ccccc3c21.[Cl-] | 207% | 0.39% | 140% | 46.6 g mouse-1 | -7.5% | 1.6 g mouse-1 day-1 | -11.8% | 45.2 g mouse-1 | –
C[n+]1c2ccccc2cc2[nH]c3ccccc3c21.[I-] [CRYPTOLEPTINE IODIDE] | 163% | 287% | 134% | – | – | – | – | – | –
C[n+]1c2ccc(F)cc2c(Cl)c2[nH]c3ccccc3c21.[Cl-] | 224% | 3.3% | 142% | – | – | – | – | – | –
C[n+]1c2cccc(Cl)c2c(Cl)c2[nH]c3ccccc3c21.[Cl-] | 282% | 352% | 120% | – | – | – | – | – | –
C[n+]1c2ccccc2cc2[n-]c3ccccc3c21.Cl [CRYPTOLEPINE HYDROCHLORIDE] | 305% | 359% | 148% | 41 g mouse-1 | -43.1% | 0.9 g mouse-1 day-1 | -16.4% | 39.8 g mouse-1 | –
C[n+]1c2ccc(F)cc2c(Nc2ccccc2)c2[nH]c3ccccc3c21.[Cl-] | 208% | 0.9% | 325% | 44.8 g mouse-1 | -10.7% | 3.2 g mouse-1 day-1 | -10.5% | 44.2 g mouse-1 | –
C[n+]1c2ccc(F)cc2c(-c2ccccc2)c2[nH]c3ccccc3c21.[Cl-] | 215% | 116% | 281% | 40.5 g mouse-1 | -4.9% | 5.1 g mouse-1 day-1 | -11.2% | 40.4 g mouse-1 | –
C[n+]1c2ccccc2c(Cl)c2[nH]c3ccc(-c4ccccc4)cc3c21.[Cl-] | 190% | 16% | 122% | – | – | – | – | – | –
C[n+]1c2ccccc2c(Cl)c2[nH]c3cc(F)ccc3c21.[Cl-] | 159% | 6% | 107% | – | – | – | – | – | –
CC[n+]1c2ccccc2cc2[nH]c3ccccc3c21.[Cl-] | 228% | 404% | 197% | 44.6 g mouse-1 | -26.5% | – | -23.2% | 43.3 g mouse-1 | Change (Mus musculus [10]): -7.7%; Food intake (Mus musculus [15]): 1 g mouse-1 day-1; Change (Mus musculus [11]): -4.1%; Mean body weight (Mus musculus [16]): 41.7 g mouse-1; Mean body weight (Mus musculus [17]): 41.2 g mouse-1; Food intake (Mus musculus [14]): 5.1 g mouse-1 day-1
COc1cccc2cc3[nH]c4ccccc4c3[n+](C)c12.[Cl-] | 486% | 543% | 237% | 38.4 g mouse-1 | -58.3% | 2 g mouse-1 day-1 | -8.3% | 37.1 g mouse-1 | –
C[n+]1c2ccc(F)cc2cc2[nH]c3ccccc3c21.[Cl-] | 360% | 443% | 253% | 43.8 g mouse-1 | -34.5% | 0.5 g mouse-1 day-1 | -42.5% | 41.9 g mouse-1 | –
COC(=O)c1c2ccccc2[n+](C)c2c1[nH]c1ccccc12.[I-] | 159% | 371% | 63% | – | – | – | – | – | –
